# Assay results published in ChEMBL document CHEMBL1833958, “Anti-AIDS agents 87. New bio-isosteric dicamphanoyl-dihydropyranochromone (DCP) and dicamphanoyl-khellactone (DCK) analogues with potent anti-HIV activity” (Bioorg Med Chem Lett, 2011).
# Tests used:
# [1] = test system: Human immunodeficiency virus 1; test: Antiviral activity against Human immunodeficiency virus 1 NL4-3 infected in human TZM-bl cells assessed as inhibition of viral replication after 48 hrs by luciferase reporter gene assay; format: functional, organism-based; settings: Human immunodeficiency virus 1, NL4-3, TZM-bl
# In short: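 Single-round infection of TZM-bl cells with HIV-1 NL4-3 at 200 TCID50, mixed with test samples at eight four-fold serial dilutions in growth medium. After 48 h, medium is removed and luciferase reagent added. Luminescence is then read. EC50 is the concentration giving 50% reduction in RLU versus virus control wells, after background RLU subtraction.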
# [2] = Cytotoxicity against human TZM-bl cells assessed as inhibition of cell growth; format: cell-based
# In short: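 Uninfected TZM-bl cells exposed to test samples. CC50 is the concentration inhibiting cell growth by 50%.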
# [3] = Therapeutic index, ratio of CC50 for human TZM-bl cells to EC50 for HIV1 NL4-3; format: cell-based; settings: read-out: Ratio CC50/EC50
# In short: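 TI calculated as CC50 (uninfected TZM-bl growth inhibition) divided by EC50 (NL4-3 replication inhibition in TZM-bl luciferase reporter assay).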
Structure (SMILES),EC50 [1] [nM],CC50 [2] [nM],selectivity ratio [3]
Cc1cc(=O)oc2c3c(ccc12)SC(C)(C)[C@H](OC(=O)[C@@]12CC[C@@](C)(C(=O)O1)C2(C)C)[C@@H]3OC(=O)[C@@]12CC[C@@](C)(C(=O)O1)C2(C)C,128,–,> 238
CCc1cc(=O)c2ccc3c(c2o1)[C@@H](OC(=O)C12CCC(C)(C(=O)O1)C2(C)C)[C@@H](OC(=O)C12CCC(C)(C(=O)O1)C2(C)C)C(C)(C)S3 (stereo partly drawn),54,5400,100
CCc1cc(=O)c2ccc3c(c2o1)[C@@H](OC(=O)C12CCC(C)(C(=O)O1)C2(C)C)[C@@H](OC(=O)C12CCC(C)(C(=O)O1)C2(C)C)C(C)(C)O3 (stereo partly drawn),–,–,119
Cc1cc(=O)oc2c3c(ccc12)SC(C)(C)[C@@H](OC(=O)[C@@]12CC[C@@](C)(C(=O)O1)C2(C)C)[C@H]3OC(=O)[C@@]12CC[C@@](C)(C(=O)O1)C2(C)C,8590,> 30600,> 3.6
CCc1cc(=O)c2ccc3c(c2o1)[C@H](OC(=O)C12CCC(C)(C(=O)O1)C2(C)C)[C@H](OC(=O)C12CCC(C)(C(=O)O1)C2(C)C)[C@@H](C)S3 (stereo partly drawn),184,3830,20.8

# Continued, in another order:
EC50 [1] [nM],Structure (SMILES),CC50 [2] [nM],selectivity ratio [3]
38,CCc1cc(=O)c2ccc3c(c2o1)[C@@H](OC(=O)C12CCC(C)(C(=O)O1)C2(C)C)[C@@H](OC(=O)C12CCC(C)(C(=O)O1)C2(C)C)[C@H](C)S3 (stereo partly drawn),1840,48
30,CCc1cc(=O)c2ccc3c(c2o1)[C@@H](OC(=O)C12CCC(C)(C(=O)O1)C2(C)C)[C@@H](OC(=O)C12CCC(C)(C(=O)O1)C2(C)C)[C@H](C)O3 (stereo partly drawn),4550,153
